# Source: PubChem
# An excerpt weighted towards active compounds, which were near 2.9% of everything screened.
# SENP7 inh = inhibitors of human SENP7 protease | AID 434973 | inhibition, % at 5 µM | actives 1.5% (n = 330,000) | recombinant SENP7, Z-RLRGG-aminoluciferin luminescence, 40 min;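 active = inhibition above about 50% at the single test dose, limit read from the data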;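 note: plate controls were DMSO with enzyme for no effect and no enzyme buffer wells for full effect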
# HSP90 inh = inhibitors of HSP90 luciferase refolding in rabbit reticulocyte lysate. luciferase refolding luminescence, 3 h. inhibition, % at 5.6 µM. actives 0.91% (n = 290,000). AID 1789;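 active = inhibition above the screen-wide mean plus 3 SD, computed separately per campaign, cut at about 16% in these data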;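 note: 0% = DMSO wells and 100% = 60 µM geldanamycin wells; inhibitors lower the luminescence because luciferase stays unfolded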
# SENP8 block-1 = inhibitors of human SENP8 protease | Q96LD8 | purified SENP8, Z-RLRGG-aminoluciferin cleavage, luminescence | inhibition, % at 10 µM | actives 1.2% (n = 330,000); in the data active = inhibition above about 50%
# SENP8 block-2 = SENP8 (human) protease inhibition; Q96LD8; recombinant SENP8, Nedd8 substrate fluorescence; inhibition, % at 20 µM; actives 0.64% (n = 360,000); AID 602440; in the data active = inhibition mostly above about 40%, no sharp cut-off; inactive = mostly below about 27%
# SENP1 inh = blocks the human SENP1 SUMO protease catalytic domain; AID 624204; actives 0.21% (n = 360,000); inhibition, % at 10 µM; recombinant SENP1 catalytic domain, CyPet-SUMO1-YPet FRET cleavage;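 active = inhibition at least 30% at 10 µM, raw YFP signal under a set limit, fluorescence ratio 0.5 to 1.5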;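 note: 0% = enzyme with DMSO and 100% = no enzyme wells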
#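 Test system: hSENP1 catalytic domain, recombinant; Amount: 20 pM final SENP1 enzyme; Medium: Tris pH 8 buffer plus EDTA, NaCl, BME, BSA, NP40, catalase; Schedule: 50 min enzyme reaction, room temperature, light-protected; Technique: FRET fluorescence in CFP and YFP emission channels; Controls: no-enzyme wells low, DMSO-plus-enzyme wells high control.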
# SENP6 inh = inhibitors of human SENP6 protease | Recombinant SENP6 catalytic domain, aminoluciferin luminescence | inhibition, % at 10 µM | actives 1.8% (n = 330,000) | Q9GZR1;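 active = inhibition above about 50% at the single tested dose, limit read from the data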;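 note: plate controls were DMSO wells with enzyme for no effect and DMSO wells lacking enzyme for full effect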
# Target sequence (Q9GZR1 628-1112 limits assumed): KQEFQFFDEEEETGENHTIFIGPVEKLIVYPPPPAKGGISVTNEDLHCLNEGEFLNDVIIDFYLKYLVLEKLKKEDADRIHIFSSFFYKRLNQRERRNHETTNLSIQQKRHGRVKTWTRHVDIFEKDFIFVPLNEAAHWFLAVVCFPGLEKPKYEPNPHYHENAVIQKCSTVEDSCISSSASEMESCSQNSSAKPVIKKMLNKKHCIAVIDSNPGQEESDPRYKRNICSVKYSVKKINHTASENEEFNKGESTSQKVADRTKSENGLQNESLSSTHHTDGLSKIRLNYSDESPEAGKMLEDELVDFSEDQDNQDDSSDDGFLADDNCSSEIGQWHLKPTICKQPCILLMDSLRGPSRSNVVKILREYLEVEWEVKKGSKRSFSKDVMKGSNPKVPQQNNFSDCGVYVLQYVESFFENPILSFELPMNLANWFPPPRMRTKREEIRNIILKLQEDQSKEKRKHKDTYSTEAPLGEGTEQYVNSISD
# SENP8 inh conf = confirmation of human SENP8 protease inhibitors | AID 624319 | purified SENP8, Nedd8-AMC/pro-Nedd8 cleavage fluorescence, 30 min | actives 15% (n = 1,400) | shares compounds with SENP8 block-2 | inhibition, % at 25 µM; in the data active = inhibition mostly above about 39%, no sharp cut-off; inactive = mostly below about 34%
# Active calls of the source: *; x = not tested or not shown.
SMILES,SENP7 inh,HSP90 inh,SENP8 block-1,SENP8 block-2,SENP1 inh,SENP6 inh,SENP8 inh conf
Cc1cc(C)n(-c2ccc(C(=O)N3CCN(S(=O)(=O)c4ccc(Br)cc4Cl)CC3)cc2)n1,x,x,x,42*,3,x,8
Cc1ccc(NNC(N)=S)cc1Cl,-5,-3,-7,60*,2,-2,17
COc1ccccc1NC(=O)CNc1ccc(F)c(Cl)c1,-3,2,-14,-1,0,-13,x
COc1cccc(-c2nc(C(=O)NCC3CCCO3)cc3c2[nH]c2ccccc23)c1 (stereo not given),9,-1,-7,-219,0,-6,x
COc1cc(C(=O)OCC(=O)NC2CCCC2)cc(OC)c1OC,3,1,-1,17,2,-36,x
N#Cc1ncc(C(F)(F)F)cc1Sc1ccc(N)cc1,5,4,4,45*,3,-11,24
CC(C)c1noc2ncc(C(=O)c3cc(Cl)cc(Cl)c3O)cc12,2,3,-6,46*,18,-3,18
COc1cc(/C=C2/CC/C(=C/c3ccc(O)c(OC)c3)C2=O)ccc1O,3,0,6,-20,-39,11,x
Cc1ccc2c(c1)c(/C=C/c1cc[n+](C)cc1)c(C)n2C,3,0,4,44*,-19,2,20
Cc1ccc(-c2csc(NC(=O)c3cccc([N+](=O)[O-])c3)n2)cc1,-9,4,0,48*,3,-2,19
COc1ccc(N2C(=O)[C@@H]3[C@H](C2=O)[C@H]2c4ccccc4C=CN2[C@@H]3C(C)=O)cc1,x,3,x,63*,-19,x,93*
CCN(CC)S(=O)(=O)c1cc([N+](=O)[O-])ccc1NNC(=O)Nc1ccccc1OC,2,-1,-1,51*,1,-3,25
Cc1cc(C)c2cc(C#N)c(NCCNC(=O)c3cccnc3)nc2c1,x,x,x,-388,-135,x,x
CCc1nnc(NC(=O)c2ccc(COc3ccccc3Cl)o2)s1,-4,-3,1,8,2,-14,x
CCCN1C(=O)/C(=C\C=C2/Sc3ccccc3N2CCO)SC1=S,6,-2,2,20,28,-2,x
O=c1oc2ccccc2nc1/C=C(O)/C=C\c1ccccc1,10,6,3,15,-17,0,x
COc1cc(OC)c(C=CC(=O)c2ccccc2O)c(OC)c1,x,x,x,42*,4,x,13
COc1ccc(NCC(=O)N/N=C2\CCc3ccccc32)cc1,9,-7,-1,40*,-3,15,26
COCCCNC(=O)c1ccc2c(c1)OCO2,5,-4,-2,45*,2,1,12
COc1ccc(C(=O)Nc2nc3ccc(OC)cc3s2)cc1,-2,4,-15,-280,0,17,x
Cc1ccccc1NC(=O)CC(=O)Nc1ccccc1C,2,6,-4,12,0,-21,x
O=c1ccc(-c2ccc([N+](=O)[O-])cc2)nn1-c1ccccc1,1,-2,3,11,-4,-12,x
Cc1ccc(CN2CC(N3CC=CC3)CS2(=O)=O)cc1 (stereo not given),x,x,x,48*,3,x,26
Cc1ccc(CNS(=O)(=O)N(C)C)cc1,9,-7,-1,18,0,-2,x
Oc1c(Br)cc(Br)cc1/C=N/Nc1ccc(Cl)nn1,x,1,x,12,-7,x,x
CN(Cc1ccccc1)c1ccc(C(CC(N)=O)NC(=O)c2ccccc2)cc1[N+](=O)[O-] (stereo not given),4,-1,-10,18,2,-18,x
COc1cccc(C=Nc2cc(C(C)C)c(O)cc2C)c1O,x,x,x,70*,9,x,23
CCOC(=O)c1c(N)c2cc([N+](=O)[O-])ccc2n1C,-9,0,1,47*,4,-13,7
C[C@@H]1CN(C(=O)c2nc3ccc(Cl)cn3c2CN2CCc3sccc3C2)C[C@H](C)O1,-4,3,4,43*,-11,8,21
